Results taken from ChEMBL document CHEMBL4196114 (ACS Med Chem Lett, 2018).

Tests used:
[1] = Selectivity index, ratio of IC50 for PMA-differentiated human THP1 cells to IC50 for Leishmania tropica MHOM/IT/2012/ISS3130 promastigotes; type: toxicity; details: read-out: Ratio IC50
[2] = Selectivity index, ratio of IC50 for PMA-differentiated human THP1 cells to IC50 for Leishmania infantum MHOM/TN/80/IPT1 promastigotes; type: toxicity; details: read-out: Ratio IC50
[3] = test system: Leishmania tropica; assay: Antileishmanial activity against Leishmania tropica MHOM/IT/2012/ISS3130 promastigotes after 72 hrs by MTT assay; type: functional, organism-based; details: MHOM/IT/2012/ISS3130, 72 h
Procedure, shortened: (§1)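 Promastigotes grown in Schneider's medium with 10% FCS at 22 °C. Assay in RPMI with 10% FCS, 20 mM Hepes and 2 mM glutamine, 5×10⁶ parasites/mL, seven serial dilutions from DMSO stocks, 72 h at 22 °C. MTT added for 3 h, pellet lysed in SDS/DMF, A550 read against 650 nm reference. IC50 given as mean of separate duplicate experiments; amphotericin B as reference.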

[4] = test system: Leishmania infantum; assay: Antileishmanial activity against Leishmania infantum MHOM/TN/80/IPT1 promastigotes after 72 hrs by MTT assay; type: functional, organism-based; details: MHOM/TN/80/IPT1, 72 h; procedure, shortened: as §1
[5] = test system: THP-1; assay: Cytotoxicity against PMA-differentiated human THP1 cells after 72 hrs by MTT assay; type: cell-based; details: THP-1, 72 h
Procedure, shortened: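 THP-1 cells at 5×10⁵ cells/mL, differentiated with 0.1 μM PMA for 48 h, then exposed to serial dilutions for 72 h. Viability read by MTT; IC50 for growth inhibition. Duplicate experiments, mean reported.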

[6] = test system: Leishmania infantum; assay: Antileishmanial activity against amastigote stage of Leishmania infantum infected in PMA-differentiated human THP1 cells assessed as inhibition of parasite growth at 0.5 uM after 72 hrs by Giemsa staining based light microscopy relative to control; type: functional; details: THP-1, 72 h
Procedure, shortened: (§2)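 THP-1 cells at 5×10⁵ cells/mL differentiated with 0.1 μM PMA for 48 h, then infected with metacyclic L. infantum promastigotes (1:10 macrophage:parasite) for 24 h. Washed monolayers exposed to compound for 72 h, methanol-fixed and Giemsa-stained. Percent infected macrophages versus untreated scored by light microscopy, and IC50 derived. Single-concentration values are means of two or three experiments, IC50 of two.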

[7] = test system: Leishmania infantum; assay: Antileishmanial activity against amastigote stage of Leishmania infantum infected in PMA-differentiated human THP1 cells assessed as inhibition of parasite growth after 72 hrs by Giemsa staining based light microscopy; type: functional, organism-based; details: THP-1, 72 h; procedure, shortened: as §2
[8] = Selectivity index, ratio of IC50 for PMA-differentiated human THP1 cells to IC50 for amastigote stage of Leishmania infantum infected in PMA-differentiated human THP1 cells; type: toxicity; details: read-out: Ratio IC50
[9] = test system: Mus musculus; assay: Toxicity in C57Bl/6 mouse assessed as survival at 300 mg/kg, po administered as single dose measured twice daily up to 30 days; type: organism-based; details: in vivo, 720 h
Procedure, shortened: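 Healthy female C57Bl/6 mice, groups of four or five, received one oral dose. Compound was first dissolved in DMSO, then suspended in 0.5% hydroxyethylcellulose-0.1% Tween 80. Behaviour and appearance were checked twice daily for 30 days. A dose counted as tolerated if all mice survived 30 days with normal appearance and behaviour.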

SMILES | selectivity ratio [1] | selectivity ratio [2] | IC50 [3] | IC50 [4] | IC50 [5] | inhibition at 0.5 µM [6] | IC50 [7] | selectivity ratio [8] | Activity [9]
Nc1cnc2cc(Cl)ccc2c1NCCCNCC12CC3CC(CC(C3)C1)C2 | 4.9 | 3.6 | 1300 nM | 1770 nM | 6390 nM |  |  |  | 
c1ccc2c(NCCCCNCc3csc4ccccc34)ccnc2c1 | 5.5 | 5.8 | 680 nM | 640 nM | 3760 nM |  |  |  | 
CC(CCCNCc1ccc(-c2csc3ccc(F)cc23)cc1)Nc1ccnc2cc(Cl)ccc12 (stereo not drawn) | 2.7 | 2.5 | 910 nM | 980 nM | 2440 nM | 36.9% | 730 nM | 3.34 | 
N#Cc1ccc(-c2ccc(-c3ccc(CNCCCCCNc4ccnc5cc(Cl)ccc45)cc3)s2)cc1 | 1.1 | 1.5 | 7110 nM | 5420 nM | 8100 nM |  |  |  | 
Fc1ccc2scc(-c3ccc(CNCCCCNc4ccnc5cc(Cl)ccc45)cc3)c2c1 | 5 | 4.2 | 850 nM | 1020 nM | 4280 nM |  |  |  | 
CC(CCN(C)CCC12CC3CC(CC(C3)C1)C2)Nc1ccnc2cc(Cl)ccc12 (stereo not drawn) | 1.8 | 1.3 | 1840 nM | 2460 nM | 3290 nM | 29.6% | 1910 nM | 1.72 | 
Fc1ccc2scc(-c3ccc(CNCCCCNc4ccnc5ccccc45)cc3)c2c1 | 2.3 | 1.9 | 1020 nM | 1240 nM | 2350 nM | 42.7% | 650 nM | 3.61 | Toxic
CN(CCCCCCCCNc1ccnc2c1CCCC2)Cc1ccc(-c2ccc(-c3ccc(C#N)cc3)s2)cc1 | 4.6 | 4.4 | 800 nM | 830 nM | 3680 nM |  |  |  | 
C[C@@H]1[C@H](O)[C@@H](C)/C=C/C=C/C=C/C=C/C=C/C=C/C=C/[C@H](O[C@@H]2O[C@H](C)[C@@H](O)[C@H](N)[C@@H]2O)C[C@@H]2O[C@](O)(C[C@@H](O)C[C@@H](O)[C@H](O)CC[C@@H](O)C[C@@H](O)CC(=O)O[C@H]1C)C[C@H](O)[C@H]2C(=O)O [AMPHOTERICIN B] | > 77.1 | > 83.1 | 140 nM | 130 nM | > 10800 nM | 95.5% | 210 nM | > 51.4 | 
Fc1ccc2scc(C#CCNCCCCNc3ccnc4ccccc34)c2c1 | 5.2 | 7 | 1370 nM | 1020 nM | 7110 nM |  |  |  | 
CN(CCCCCCCCNc1ccnc2ccccc12)Cc1ccc(-c2ccc(-c3ccc(C#N)cc3)s2)cc1 | 3.6 | 4.8 | 1060 nM | 800 nM | 3850 nM |  |  |  | 
Fc1ccc2scc(CNCCCCNc3ccnc4cc(Cl)ccc34)c2c1 | 3.8 | 3.8 | 500 nM | 510 nM | 1910 nM | 26.4% | > 1000 nM | < 1.91 | 
N#Cc1ccc2c(CNCCCCNc3ccnc4cc(Cl)ccc34)csc2c1 | 3.4 | 3.4 | 1240 nM | 1230 nM | 4250 nM | 38.9% | 1290 nM | 3.29 | 
N#Cc1ccc(-c2ccc(-c3ccc(CNCCCCNc4ccnc5ccccc45)cc3)s2)cc1 | 1.8 | 2.3 | 1540 nM | 1220 nM | 2800 nM |  |  |  | 
N#Cc1ccc(-c2ccc(-c3ccc(CNCCCCCCCCNc4ccnc5ccccc45)cc3)s2)cc1 | 4.6 | 4 | 300 nM | 350 nM | 1380 nM |  |  |  | 
CCN(CC)CCCNc1c(N)cnc2cc(Cl)ccc12 | > 7 | > 3.9 | 9350 nM | 16600 nM | > 65200 nM |  |  |  | 
N#Cc1ccc(-c2ccc(-c3ccc(CNCCCCCCCCNc4ccnc5c4CCCC5)cc3)s2)cc1 | 3.1 | 3.2 | 750 nM | 720 nM | 2310 nM | 29.6% | > 1000 nM | < 2.31 | 
CC(CCNCCC12CC3CC(CC(C3)C1)C2)Nc1ccnc2ccccc12 (stereo not drawn) | 2.1 | 2 | 2350 nM | 2400 nM | 4900 nM |  |  |  | 
CCN(CC)CCCC(C)Nc1ccnc2c1CCCC2 (stereo not drawn) | > 1 | > 1 | > 69100 nM | > 69100 nM | > 69100 nM |  |  |  | 
Clc1ccc2c(NCCCNCc3csc4ccccc34)ccnc2c1 | 2.3 | 2.6 | 1310 nM | 1140 nM | 2960 nM | 26.4% | 1850 nM | 1.6 | 
CCN(CC)CCCNc1ccnc2c1CCCC2 | > 1 | > 1 | > 76500 nM | > 76500 nM | > 76500 nM |  |  |  | 
CCN(CC)CCCNc1c([N+](=O)[O-])cnc2cc(Cl)ccc12 | 8.5 | 2.7 | 2770 nM | 8670 nM | 23700 nM |  |  |  | 
CCN(CC)CCCC(C)Nc1c([N+](=O)[O-])cnc2cc(Cl)ccc12 (stereo not drawn) | > 37 | > 16.9 | 2960 nM | 6490 nM | > 110000 nM |  |  |  | 
Clc1ccc2c(NCCCCCNCCC34CC5CC(CC(C5)C3)C4)ccnc2c1 | 2.7 | 2.5 | 660 nM | 730 nM | 1810 nM |  |  |  | 
Fc1ccc2scc(-c3ccc(CNCCCNc4ccnc5ccccc45)cc3)c2c1 | 2.8 | 2.2 | 810 nM | 1030 nM | 2310 nM |  |  |  | 
CCN(CC)CCCC(C)Nc1c(N)cnc2cc(Cl)ccc12 (stereo not drawn) | > 9 | > 3.6 | 6630 nM | 16600 nM | > 59700 nM |  |  |  | 
N#Cc1ccc(-c2ccc(-c3ccc(CNCCCCNc4ccnc5cc(Cl)ccc45)cc3)s2)cc1 | 2.6 | 2.2 | 1940 nM | 2300 nM | 5010 nM |  |  |  | 
CC(CCCNCc1ccc(-c2csc3ccc(C#N)cc23)cc1)Nc1ccnc2ccccc12 (stereo not drawn) | 2.3 | 1.8 | 1220 nM | 1550 nM | 2790 nM | 42.2% | 790 nM | 3.51 | 
O=[N+]([O-])c1cnc2cc(Cl)ccc2c1NCCCNCC12CC3CC(CC(C3)C1)C2 | 5.6 | 6.6 | 2240 nM | 1910 nM | 12600 nM |  |  |  | 
